Converted amounts (≈) assume the structure as drawn.
Tests used:
Staphylococcus aureus = assay: Antibacterial activity against Staphylococcus aureus measured after 24 hrs; assay type: functional
Summary of the method: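 Broth microdilution in TSB. Overnight 37 °C culture from a single colony, washed twice by centrifugation/resuspension in TSB, set to OD600 0.1 (10⁸ CFU/mL), then diluted to 10⁵ CFU/mL. Bacteria added 3:1 to serially diluted compound (DMSO stock diluted in water). Incubated 37 °C, 24 h; OD600 read. MIC = lowest concentration giving OD like the no-bacteria control. Triplicate, three independent experiments.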

[1] = Stability of the compound in CHCl3 under intense heating condition by 1H NMR-spectroscopic analysis; assay type: physicochemical
[2] = Drug metabolism in DMSO-d6 assessed as isorottlerin formation measured after 2 hrs at 100 degC by 1H NMR analysis
[3] = Drug metabolism in DMSO-d6 assessed as isorottlerin formation measured after 2 months at room temperature by RP-HPLC analysis
[4] = Stability of the compound in MeCN under intense heating condition by 1H NMR-spectroscopic analysis; assay type: physicochemical
[5] = Drug metabolism in DMSO-d6 assessed as 6-(3-Acetyl-2,4,6-trihydroxy-5-methylbenzyl)-5-hydroxy-2,2-dimethyl-8-phenyl-8,9-dihydro-2H,10H-pyrano[2,3-f]-chromen-10-one formation measured after 2 hrs at 100 degC by 1H NMR analysis
[6] = Stability of the compound in CHCl3 under room temperature by 1H NMR-spectroscopic analysis; assay type: physicochemical
[7] = Stability of the compound in toluene under intense heating condition by 1H NMR-spectroscopic analysis; assay type: physicochemical
[8] = Stability of the compound in DMSO-d6 measured after 2 months at room temperature by 1H NMR-spectroscopic analysis; assay type: physicochemical; details: 1461 h
[9] = Stability of the compound in acetone under room temperature by 1H NMR-spectroscopic analysis; assay type: physicochemical
[10] = Drug metabolism in DMSO-d6 assessed as 6-(3-Acetyl-2,4,6-trihydroxy-5-methylbenzyl)-5-hydroxy-2,2-dimethyl-8-phenyl-8,9-dihydro-2H,10H-pyrano[2,3-f]-chromen-10-one formation measured after 2 months at room temperature by HSQC analysis
[11] = Stability of the compound in acetone under intense heating condition by 1H NMR-spectroscopic analysis; assay type: physicochemical
[12] = Drug metabolism in DMSO-d6 assessed as isorottlerin formation measured after 2 months at room temperature by HSQC analysis
[13] = Stability of the compound in toluene under room temperature by 1H NMR-spectroscopic analysis; assay type: physicochemical
[14] = Drug metabolism in DMSO-d6 assessed as 6-(3-Acetyl-2,4,6-trihydroxy-5-methylbenzyl)-5-hydroxy-2,2-dimethyl-8-phenyl-8,9-dihydro-2H,10H-pyrano[2,3-f]-chromen-10-one formation measured after 2 months at room temperature by RP-HPLC analysis
[15] = Stability of the compound in MeCN under room temperature by 1H NMR-spectroscopic analysis; assay type: physicochemical

CC(=O)c1c(O)c(C)c(O)c(Cc2c(O)c3c(c4c2OC(c2ccccc2)CC4=O)OC(C)(C)C=C3)c1O (stereo unspecified)
MIC (Staphylococcus aureus): > 125 µM

CC(=O)C1=C(O)C(C)(CC=C(C)C)C(O)=C(Cc2c(O)c(CC=C(C)C)c(O)c(C(C)=O)c2O)C1=O (stereo unspecified) [DRUMMONDIN F]
MIC (Staphylococcus aureus): 0.78 µM (≈ 0.389 µg/mL)

CCC(=O)C1=C(O)C(C)(C)C(O)=C(Cc2c(O)c3c(c(C(=O)CC)c2O)OC(C)(C)C=C3)C1=O [DRUMMONDIN A]
MIC (Staphylococcus aureus): 1.56 µM (≈ 0.734 µg/mL)

CC1(C)C=Cc2c(O)c(Cc3c(O)cc(O)cc3O)c(O)c(C(=O)/C=C/c3ccccc3)c2O1
MIC (Staphylococcus aureus): 15.6 µM (≈ 7.18 µg/mL)

CCC(=O)C1=C(O)C(C)(C)C(O)=C(Cc2c(O)c3c(c(C(C)=O)c2O)OC(C)(C)C=C3)C1=O [DRUMMONDIN B]
MIC (Staphylococcus aureus): 3.12 µM (≈ 1.42 µg/mL)

CC(=O)C1=C(O)C(C)(C)C(O)=C(Cc2c(O)c3c(c(C(C)=O)c2O)OC(C)(C)C=C3)C1=O [DRUMMONDIN C]
MIC (Staphylococcus aureus): 3.12 µM (≈ 1.38 µg/mL)

GENTAMICIN
MIC (Staphylococcus aureus): 2 µM

Cc1cc(O)cc(O)c1Cc1c(O)c2c(c(C(=O)/C=C/c3ccccc3)c1O)OC(C)(C)C=C2
MIC (Staphylococcus aureus): 7.8 µM (≈ 3.58 µg/mL)

CC(=O)c1c(O)cc(O)c(Cc2c(O)c3c(c(C(=O)/C=C/c4ccccc4)c2O)OC(C)(C)C=C3)c1O
MIC (Staphylococcus aureus): 7.8 µM (≈ 3.92 µg/mL)

CC(=O)c1c(O)c(C)c(O)c(Cc2c(O)c3c(c(C(=O)/C=C/c4ccccc4)c2O)OC(C)(C)C=C3)c1O [ROTTLERIN]
Stability [1]: Stable | Drug metabolism [2]: Metabolite detected | Drug metabolism [3]: 20% | Stability [4]: Stable | Drug metabolism [5]: Metabolite detected | Stability [6]: Stable | Stability [7]: Stable | Stability [8]: Unstable | Stability [9]: Stable | Drug metabolism [10]: Metabolite detected | Stability [11]: Stable | Drug metabolism [12]: Metabolite detected | Stability [13]: Stable | MIC (Staphylococcus aureus): 2 µM (≈ 1.03 µg/mL) | Drug metabolism [14]: 2% | Stability [15]: Stable

CC(=O)c1c(O)c(C)c(O)c(Cc2c3c(c(O)c4c2OC(c2ccccc2)CC4=O)C=CC(C)(C)O3)c1O (stereo unspecified)
MIC (Staphylococcus aureus): > 125 µM
